Measurements reported in ChEMBL document CHEMBL1124588, “Synthesis and evaluation of N,N-di-n-propyltetrahydrobenz[f]indol-7-amine and related congeners as dopaminergic agonists” (J Med Chem, 1989).

Experiments:
[1] = target: D(2) dopamine receptor (Rattus norvegicus) (UniProt P61169); assay: Dopamine D2 agonistic activity (2 mg/kg) as plasma prolactin level in reserpinized rats; type: functional, organism-based
Outline: (§1)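 Male Sprague-Dawley rats were given reserpine 15 mg/kg ip as an aqueous suspension 18 h before dosing. Compound in 10% ethanol was given ip; controls received saline. Rats were killed 1 h later and blood was allowed to clot. Serum prolactin was measured by NIAMD radioimmunoassay as ng NIAMD-prolactin-PR-1/mL and expressed as percent change versus control.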

[2] = target: D(2) dopamine receptor (Rattus norvegicus) (UniProt P61169); assay: Dopamine D2 agonistic activity (2 mg/kg) as percent change in prolactin level in reserpinized rats; type: functional, organism-based; outline: as §1
[3] = target: D(2) dopamine receptor (Rattus norvegicus) (UniProt P61169); conditions: Plasma

D(2) dopamine receptor (Rattus norvegicus), sequence (P61169 whole entry): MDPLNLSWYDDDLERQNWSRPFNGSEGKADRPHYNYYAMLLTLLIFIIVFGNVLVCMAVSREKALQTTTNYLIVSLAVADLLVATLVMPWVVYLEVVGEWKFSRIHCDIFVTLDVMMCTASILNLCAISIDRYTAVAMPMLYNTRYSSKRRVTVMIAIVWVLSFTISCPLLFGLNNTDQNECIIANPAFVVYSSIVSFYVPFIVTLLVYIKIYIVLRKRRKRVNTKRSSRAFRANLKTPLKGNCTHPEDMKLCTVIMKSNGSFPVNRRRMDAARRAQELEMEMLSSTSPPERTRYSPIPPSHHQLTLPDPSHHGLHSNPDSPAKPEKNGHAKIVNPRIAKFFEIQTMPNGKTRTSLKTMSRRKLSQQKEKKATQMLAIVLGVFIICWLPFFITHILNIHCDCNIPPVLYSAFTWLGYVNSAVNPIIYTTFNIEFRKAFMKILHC

SMILES	PRL [1] [ng/mL]	Change [2] [%]	PRL [3] [ng/mL]
CCCN(CCC)CCc1ccc2cc[nH]c2c1	51.2	0	–
CCCN(CCC)C1CCc2ccc3[nH]ccc3c2C1 (configuration not stated)	–	–	3.8
CCCN(CCC)CCc1cccc(NC(=O)C(F)(F)F)c1	36.8	-21	–
CCCN(CCC)CCc1cccc(NC(C)=O)c1	36.9	-19	–
CCCN(CCC)C1CCc2cc3cc[nH]c3cc2C1 (configuration not stated)	30.6	-37	–
CCCN(CCC)CCc1cccc(NS(C)(=O)=O)c1	12.6	-76	–
CCCN(CCC)C1CCc2ccc(NS(C)(=O)=O)cc2C1 (configuration not stated)	28.3	-41	–
CCCN(CCC)C1CCc2ccc(NC(C)=O)cc2C1 (configuration not stated)	38.9	-19	–
CCCN(CCC)CCc1cccc2[nH]ccc12	5	-69	–
